According to paper PMC3949619 (Bioorganic & medicinal chemistry, 2013):

Key:
[1] = test system: d(TTAGGG)4 quadruplex DNA; assay: UV melting of quadruplex DNA; type: binding, human; details: range over 50 and 150 mM K+ and over the compounds named together
Summary of the method: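 d(TTAGGG)4 at 5 μM strand, annealed at 90 °C for 5 min and slowly cooled over 4 h; test compound 20 μM. Buffer: 10 mM potassium phosphate, pH 7.5, plus KCl at 32 mM (50 mM K+) or 132 mM (150 mM K+). Absorbance read at 295 nm in 0.5 °C steps with 1 min equilibration. Ttran taken from the first-derivative minimum. ΔTtran is the shift against DNA alone, ±1.0 °C.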

[2] = qualitative statement of the introduction; no reference given; cited from earlier work
[3] = test system: KB3-1; details: read-out: IC50 against KB3-1 cells; range for compounds 1 and 2 together; cited from earlier work
[4] = test system: human breast cancer xenograft (MDA-MB-435); details: MDA-MB-435 human breast cancer xenograft, athymic nude mice; cited from earlier work
[5] = in vivo; cited from earlier work
[6] = test system: KBV-1 (overexpresses the efflux transporter MDR1); assay: MTT-microtiter plate tetrazolinium cytotoxicity assay; type: cell-based, human; details: inferred from cytotoxicity in KBV-1 versus parent KB3-1
[7] = test system: KBH5.0 (overexpresses BCRP); assay: as above; type: cell-based, human; details: inferred from cytotoxicity in KBH5.0 versus parent KB3-1

| SMILES | ΔTtran of quadruplex DNA (range given) [1] | substrate for MDR1 efflux transporter [6] | substrate for BCRP efflux transporter [7] | further results |
| --- | --- | --- | --- | --- |
| CC(C)[C@@H]1NC(=O)c2coc(n2)-c2coc(n2)-c2cccc(c2)-c2cccc(c2)-c2nc(co2)-c2nc(co2)CNC1=O [Compound 17] | 4.1–6.4 °C |  |  |  |
| CC(C)[C@@H]1NC(=O)c2coc(n2)-c2coc(n2)-c2coc(n2)C/C=C/c2coc(n2)-c2coc(n2)-c2coc1n2 [METV] |  |  |  | aqueous solubility [2]: poor aqueous solubility |
| CN(C)CCc1cc2cc(c1)CNC(=O)c1coc(n1)-c1coc(n1)-c1cccc(n1)-c1nc(co1)-c1nc(co1)C(=O)NC2 [Compound 2] |  |  |  | IC50 [3]: 30 to 40 nM; %T/C value [4]: 27.7% |
| CC(C)[C@@H]1NC(=O)c2coc(n2)-c2coc(n2)-c2coc(n2)[C@H](C(C)C)NC(=O)c2coc(n2)-c2coc(n2)-c2coc1n2 [HXDV] |  |  |  | aqueous solubility [2]: poor aqueous solubility |
| CC(C)(C)OC(=O)NCC[C@@H]1NC(=O)c2coc(n2)-c2coc(n2)-c2cccc(c2)-c2cccc(c2)-c2nc(co2)-c2nc(co2)CNC1=O [Compound 19] | 1.1–2.8 °C |  |  |  |
| CC(C)[C@@H]1NC(=O)c2coc(n2)-c2coc(n2)-c2coc(n2)[C@H](CCN(C)C)NC(=O)c2coc(n2)-c2coc(n2)-c2coc1n2 [YAK-1-161] |  |  |  | well tolerated dose levels [5]: ≤ 45 mg/kg |
| NCC[C@@H]1NC(=O)c2coc(n2)-c2coc(n2)-c2cccc(c2)-c2cccc(c2)-c2nc(co2)-c2nc(co2)CNC1=O [Compound 20] | 8.4–14.6 °C | substrates | substrates |  |
| O=C1N[C@@H](Cc2ccccc2)C(=O)NCc2coc(n2)-c2coc(n2)-c2cccc(c2)-c2cccc(c2)-c2nc(co2)-c2nc1co2 [Compound 18] | 1.1–2.8 °C |  |  |  |
| O=C1CNC(=O)c2coc(n2)-c2coc(n2)-c2cccc(c2)-c2cccc(c2)-c2nc(co2)-c2nc(co2)CN1 [Compound 16] | 4.1–6.4 °C | substrates | substrates |  |
| CN(C)CC[C@@H]1NC(=O)c2coc(n2)-c2coc(n2)-c2cccc(c2)-c2cccc(c2)-c2nc(co2)-c2nc(co2)CNC1=O [Compound 21] | 8.4–14.6 °C | substrates | substrates |  |
